Laboratory results published in ChEMBL document CHEMBL4138188, “Eurycomalactone Inhibits Expression of Endothelial Adhesion Molecules at a Post-Transcriptional Level” (J Nat Prod, 2017).
pIC50: −log10 of the molar value. Active and inactive are the calls of the source.

What was measured:
[1] = species: Homo sapiens; experiment: Inhibition of NF-kappaB in HUVECtert assessed as reduction in TNFalpha-induced VCAM-1 mRNA expression level at 10 uM pretreated for 30 mins followed by TNFalpha stimulation measured after 4 hrs by qRT-PCR analysis
How it was run: (§1)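 HUVECtert (immortalised HUVEC, used to passage 15), 0.5 × 10^6 cells grown 48 h on gelatin-coated dishes. Preincubated 30 min with compound or 0.1% DMSO vehicle, then TNFα 10 ng/mL for 2 h (E-selectin) or 4 h (VCAM-1, ICAM-1). After RNA isolation and cDNA synthesis, mRNA was quantified by qRT-PCR using the 2−ΔΔCt method. Means ± SD, n = 3.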

[2] = species: Homo sapiens; experiment: Inhibition of NF-kappaB in HUVECtert assessed as reduction in TNFalpha-induced ICAM-1 mRNA expression level at 10 uM pretreated for 30 mins followed by TNFalpha stimulation measured after 4 hrs by qRT-PCR analysis; how it was run: as §1
[3] = species: Homo sapiens; experiment: Inhibition of NF-kappaB in HUVECtert assessed as reduction in TNFalpha-induced E-selectin mRNA expression level at 10 uM pretreated for 30 mins followed by TNFalpha stimulation measured after 2 hrs by qRT-PCR analysis; how it was run: as §1
[4] = Inhibition of NF-kappaB in HUVECtert assessed as reduction in TNFalpha-induced VCAM-1 expression level pretreated for 30 mins followed by TNFalpha stimulation measured after 18 hrs by flow cytometry; design: species or system Homo sapiens
How it was run: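 FITC-antibody surface staining, flow cytometry; expression relative to TNFα-stimulated control. Parthenolide 10 μM as positive control; means ± SD, n = 3, one-way ANOVA/Dunnett versus vehicle.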

[5] = species: Homo sapiens; experiment: Inhibition of NF-kappaB in HUVECtert assessed as reduction in TNFalpha-induced VCAM-1 mRNA expression level at 35 uM pretreated for 30 mins followed by TNFalpha stimulation measured after 4 hrs by qRT-PCR analysis
[6] = species: Homo sapiens; experiment: Inhibition of NF-kappaB in HUVECtert assessed as reduction in TNFalpha-induced ICAM-1 mRNA expression level at 35 uM pretreated for 30 mins followed by TNFalpha stimulation measured after 4 hrs by qRT-PCR analysis
[7] = species: Homo sapiens; experiment: Inhibition of NF-kappaB in HUVECtert assessed as reduction in TNFalpha-induced E-selectin mRNA expression level at 35 uM pretreated for 30 mins followed by TNFalpha stimulation measured after 2 hrs by qRT-PCR analysis
[8] = species: Homo sapiens; experiment: Reduction in cyclin D1 level in HUVECtert at 1 uM by Western blot analysis; assay type: functional; settings: TDE = time-dependent effect
How it was run: (§2)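 HUVECtert treated with 1 μM cycloheximide, 2 μM agent, vehicle, or left untreated for a time course; cyclin D1 or survivin by Western blot, actin loading control; means ± SD of three blots, one-way ANOVA/Dunnett versus untreated.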

[9] = species: Homo sapiens; experiment: Reduction in survivin level in HUVECtert at 1 uM by Western blot analysis; assay type: functional; settings: TDE = time-dependent effect; how it was run: as §2
[10] = species: Homo sapiens; experiment: Reduction in p53 level in HUVECtert at 1 uM after 8 hrs by Western blot analysis; assay type: functional
[11] = species: Homo sapiens; experiment: Reduction in cyclin A level in HUVECtert at 1 uM after 8 hrs by Western blot analysis; assay type: functional
[12] = species: Homo sapiens; experiment: Inhibition of NF-kappaB in HUVECtert assessed as reduction in cyclin D1 mRNA expression level at 1 uM measured up to 240 mins by qRT-PCR analysis
How it was run: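 HUVECtert incubated without TNFα with 2 μM agent, 1 μM cycloheximide or 0.1% DMSO for 0.5−4 h; cyclin D1 mRNA by qRT-PCR, 2−ΔΔCt analysis.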

[13] = species: Homo sapiens; experiment: Inhibition of de novo protein synthesis in HUVECtert at 1 to 35 uM after 30 mins by Click-iT OPP/Alexa fluor 488 picolyl azide reagent based confocal fluorescence microscopy; assay type: functional
How it was run: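 Cells on gelatin coverslips (24 h) exposed 30 min to agent (2 or 5 μM; cycloheximide 1, 3.5, 35 μM) or 0.1% DMSO, then 20 μM OPP for 30 min; formaldehyde fixation, Triton permeabilisation, Alexa 488 picolyl azide click reaction 30 min, nuclear counterstain; confocal imaging at 10×, constant gain and exposure.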

[14] = species: Homo sapiens; experiment: Inhibition of de novo protein synthesis in HUVECtert at 1 to 35 uM after 30 mins by Click-iT OPP/Alexa fluor 488 picolyl azide reagent based flow cytometry; assay type: functional
How it was run: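 HUVECtert (1 × 10^6 cells in tubes) exposed 30 min to agent (2 or 5 μM; cycloheximide 1−35 μM) or vehicle, then 20 μM OPP 30 min; fixed, permeabilised, Alexa 488 click-labelled in Tris buffer pH 7.4; FL-1 flow cytometry relative to control; n = 3, one-way ANOVA/Dunnett.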

C=C1C(=O)O[C@@H]2C3O[C@]3(C)CC/C=C(\C)CC[C@@H]12 (some centres undefined)
active: inhibition [1] | inhibition [2] | inhibition [3]

C[C@@H]1C[C@@H]([C@H](O)CC2CC(=O)NC(=O)C2)C(=O)[C@@H](C)C1 [CYCLOHEXIMIDE]
6.52: pIC50 [4]
inactive: inhibition [6] | inhibition [7] | Activity [10] | Activity [11] | inhibition [12]
active: inhibition [5] | Activity [8] Tde | Activity [9] Tde | inhibition [13] | inhibition [14]
